# Test results: ChEMBL document CHEMBL4402595, “Discovery of Orally Bioavailable Chromone Derivatives as Potent and Selective BRD4 Inhibitors: Scaffold Hopping, Optimization, and Pharmacological Evaluation” (J Med Chem, 2020)
# Activity calls are given as the source filed them. No cut-off for these calls is given here.
# Key:
# [1] = system: Mus musculus; assay: (§1) Antiinflammatory activity in C57BL6/J mouse model of TLR3-induced acute airway inflammation assessed as inhibition of elevated total cells in BALF at 10 mg/kg, po pre-treated 1 day before poly(I:C) stimulation followed by compound re-dosing at 10 mg/kg, po before another poly(I:C) stimulation and measured after 1 day post last poly(I:C) stimulation; assay type: functional, organism-based
# Procedure, shortened: (§2)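 Male C57BL/6J mice, 12 weeks old, 5 per group, dosed 10 mg/kg one day before and again immediately before intranasal poly(I:C) (300 μg/50 μL PBS). BALF was collected 1 day later. Total viable cells were counted by trypan blue with a hemocytometer. Neutrophils were counted as a differential of 300 cells on Wright-Giemsa stained cytospins.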
# [2] = system: Mus musculus; assay: (§3) Antiinflammatory activity in C57BL6/J mouse model of TLR3-induced acute airway inflammation assessed as inhibition of elevated MCP1 levels in BALF at 10 mg/kg, po pre-treated 1 day before poly(I:C) stimulation followed by compound re-dosing at 10 mg/kg, po before another poly(I:C) stimulation and measured after 1 day post last poly(I:C) stimulation by cytokine Bio-Plex assay; assay type: functional, organism-based
# Procedure, shortened: (§4)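 Male C57BL/6J mice, 12 weeks old, 5 per group, dosed 10 mg/kg the day before and again immediately before intranasal poly(I:C) (300 μg in 50 μL PBS). BALF was collected 1 day later by two 1 mL PBS lavages and centrifuged at 800 × g for 5 min at 4 °C. Supernatant cytokines were measured by multiplex bead immunoassay against recombinant standards in triplicate.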
# [3] = system: Mus musculus; assay: as §1, with “elevated IL6 gene expression” for “elevated total cells”, “in lung” for “in BALF”, “mg/kg, ip” for “mg/kg, po”; assay type: functional, organism-based
# Procedure, shortened: (§5)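 Male C57BL/6J mice, 12 weeks old, 5 per group, dosed 10 mg/kg one day before challenge and again immediately before intranasal poly(I:C) (300 μg in 50 μL PBS). Controls were vehicle alone and poly(I:C) alone. Lungs were taken 1 day later. Gene expression in lung tissue was measured by qRT-PCR, normalized to PPIA.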
# [4] = system: Mus musculus; assay: as §3, with “elevated RANTES” for “elevated MCP1”, “mg/kg, ip” for “mg/kg, po”; assay type: functional, organism-based; procedure, shortened: as §4
# [5] = system: Mus musculus; assay: as §1, with “IL6 gene expression” for “total cells”, “lung” for “BALF”; assay type: functional, organism-based; procedure, shortened: as §5
# [6] = system: Mus musculus; assay: as §3, with “elevated KC” for “elevated MCP1”, “mg/kg, ip” for “mg/kg, po”; assay type: functional, organism-based; procedure, shortened: as §4
# [7] = Aqueous solubility in water incubated at 25 degC for 24 hrs by HPLC analysis; assay type: physicochemical; conditions: buffer
# Procedure, shortened: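 Compound suspension was shaken at 25 °C for 24 h, then centrifuged and the supernatant filtered. Supernatant was quantified by C18 reverse-phase HPLC against a one-point calibration of a known concentration.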
# [8] = system: Mus musculus; assay: as §3, with “IL-6” for “MCP1”; assay type: functional, organism-based; procedure, shortened: as §4
# [9] = system: Mus musculus; assay: as §1, with “mg/kg, ip” for “mg/kg, po”; assay type: functional, organism-based; procedure, shortened: as §2
# [10] = Oral bioavailability in Sprague-Dawley rat at 20 mg/kg measured after 2 to 26 hrs; assay type: ADME, organism-based; conditions: in vivo
# Procedure, shortened: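 Male Sprague-Dawley rats received a single dose either intravenously (10 mg/kg) or orally. Plasma concentration–time curves were followed after each route. Total clearance (CL) came from the i.v. arm, and oral bioavailability (F) was derived by comparing the p.o. and i.v. profiles.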
# [11] = AUC (0 to t) in Sprague-Dawley rat at 20 mg/kg, po measured after 2 to 26 hrs; assay type: ADME, organism-based; conditions: in vivo
# [12] = system: Mus musculus; assay: as §1, with “elevated neutrophils” for “elevated total cells”, “mg/kg, ip” for “mg/kg, po”; assay type: functional, organism-based; procedure, shortened: as §2
# [13] = system: Mus musculus; assay: Antiinflammatory activity in C57BL6/J mouse model of TLR3-induced acute airway inflammation assessed as inhibition of neutrophilic inflammation around small and medium-sized airways at 10 mg/kg, po pre-treated 1 day before poly(I:C) stimulation followed by compound re-dosing at 10 mg/kg, po before another poly(I:C) stimulation and measured after 1 day post last poly(I:C) stimulation by …; assay type: functional
# [14] = system: Mus musculus; assay: as §1, with “ISG54 gene expression” for “total cells”, “lung” for “BALF”; assay type: functional, organism-based; procedure, shortened: as §5
# [15] = Half life in Sprague-Dawley rat at 20 mg/kg, po measured after 2 to 26 hrs; assay type: ADME, organism-based; conditions: in vivo
# [16] = system: Mus musculus; assay: as §1, with “elevated ISG54 gene expression” for “elevated total cells”, “in lung” for “in BALF”, “mg/kg, ip” for “mg/kg, po”; assay type: functional, organism-based; procedure, shortened: as §5
# [17] = system: Mus musculus; assay: Antiinflammatory activity in C57BL6/J mouse model of TLR3-induced acute airway inflammation assessed as inhibition of neutrophilic inflammation around small and medium-sized airways at 10 mg/kg, ip pre-treated 1 day before poly(I:C) stimulation followed by compound re-dosing at 10 mg/kg, ip before another poly(I:C) stimulation and measured after 1 day post last poly(I:C) stimulation by …; assay type: functional
# [18] = system: Mus musculus; assay: as §3, with “KC” for “MCP1”; assay type: functional, organism-based; procedure, shortened: as §4
# [19] = system: Mus musculus; assay: as §3, with “mg/kg, ip” for “mg/kg, po”; assay type: functional, organism-based; procedure, shortened: as §4
# [20] = system: Mus musculus; assay: as §1, with “neutrophils” for “total cells”; assay type: functional, organism-based; procedure, shortened: as §2
# [21] = system: Mus musculus; assay: (§6) In-vivo inhibition of BRD4 in C57BL6/J mouse model of TLR3-induced acute airway inflammation assessed as reduction in H3K122Ac levels in lung at 10 mg/kg, po pre-treated 1 day before poly(I:C) stimulation followed by compound re-dosing at 10 mg/kg, po before another poly(I:C) stimulation and measured after 1 day post last poly(I:C) stimulation by immunofluorescence staining; assay type: functional, organism-based
# Procedure, shortened: (§7)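 Male C57BL/6J mice, 5 per group, dosed 10 mg/kg before and again at intranasal poly(I:C) challenge (300 μg). Lungs were taken 1 day later, paraffin sections made, and antigen retrieved at pH 9.0. Sections were stained with anti-acetyl-H3K122 and an Alexa 568 secondary with DAPI, imaged by confocal at 63×, and total fluorescence reported as fold change.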
# [22] = Half life in Sprague-Dawley rat at 10 mg/kg, iv measured after 2 to 26 hrs; assay type: ADME, organism-based; conditions: in vivo
# [23] = system: Mus musculus; assay: as §1, with “elevated CIG5 gene expression” for “elevated total cells”, “in lung” for “in BALF”, “mg/kg, ip” for “mg/kg, po”; assay type: functional, organism-based; procedure, shortened: as §5
# [24] = system: Mus musculus; assay: as §1, with “CIG5 gene expression” for “total cells”, “lung” for “BALF”; assay type: functional, organism-based; procedure, shortened: as §5
# [25] = system: Mus musculus; assay: as §6, with “mg/kg, ip” for “mg/kg, po”; assay type: functional, organism-based; procedure, shortened: as §7
solubility [7] [mg/mL],F [10] [%],AUC(0-t) [11] [ng·h/mL],half-life [15] [h],Compound,inhibition [1],inhibition [2],inhibition [3],inhibition [4],inhibition [5],inhibition [6],inhibition [8],inhibition [9],inhibition [12],inhibition in vivo at 10 mg/kg [13] [%],inhibition [14],inhibition [16],inhibition in vivo at 10 mg/kg [17] [%],inhibition [18],inhibition [19],inhibition [20],also measured
> 50,38.2,5170,2.4,COc1cc(OC)c2c(=O)cc(-c3cc(C)c(OC[C@H](O)CN4CCCCC4)c(C)c3)oc2c1,Active,Active,Active,Active,Active,Active,Active,Active,Active,100,Active,Active,100,Active,Active,Active,inhibition [21]: Active; half-life [22]: 3.5 h; inhibition [23]: Active; inhibition [24]: Active; inhibition [25]: Active
> 50,35.3,4970,2.8,COc1cc(OC)c2c(=O)cc(-c3cc(C)c(OC[C@H](O)CN4CCN(C)CC4)c(C)c3)oc2c1,Active,Active,Active,Active,Active,Active,Active,Active,Active,100,Active,Active,100,Active,Active,Active,inhibition [21]: Active; half-life [22]: 4.1 h; inhibition [23]: Active; inhibition [24]: Active; inhibition [25]: Active
